Columns and labels:
[1] = target: T1, 3-oxo-5-alpha-steroid 4-dehydrogenase 1 (Homo sapiens) (UniProt P18405); experiment: Inhibition of human 5alpha-1 reductase expressed in HEK293 cells assessed as suppression of conversion of [3]androstenedione at 10 uM incubated for 30 mins by radioactivity-based HPLC analysis; type: cell-based
T1 sequence (whole entry): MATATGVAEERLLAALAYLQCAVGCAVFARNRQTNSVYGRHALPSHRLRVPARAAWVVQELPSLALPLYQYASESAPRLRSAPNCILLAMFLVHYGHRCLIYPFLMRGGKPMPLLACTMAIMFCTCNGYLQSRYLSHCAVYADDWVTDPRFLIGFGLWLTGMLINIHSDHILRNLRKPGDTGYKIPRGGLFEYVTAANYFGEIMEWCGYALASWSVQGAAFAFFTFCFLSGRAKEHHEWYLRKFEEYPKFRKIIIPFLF
In short: (§1)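 Stably transfected HEK293 lines expressing 5AR-1 (HEK-I) or 5AR-2 (HEK-II) were sonicated in saccharose/Tris/EDTA buffer. The suspension was incubated at 37 °C for 30 min with 500 nM androstenedione solution plus [3H]androstenedione and an NADP/glucose/G6PDH regenerating system. Test compounds were added in 2% DMSO. The reaction was stopped with ether; steroids were extracted and analysed by radio-HPLC.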

[2] = target: T1, 3-oxo-5-alpha-steroid 4-dehydrogenase 1 (Homo sapiens); experiment: Inhibition of human 5alpha-1 reductase expressed in HEK293 cells assessed as suppression of conversion of [3]androstenedione at 2 uM incubated for 30 mins by radioactivity-based HPLC analysis; type: cell-based
In short: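 Lysates of stably transfected HEK293 cells (80% confluent cells sonicated in 300 mM saccharose, 5 mM Tris–HCl, 0.1 mM EDTA). Master mix: Tris buffer, androstenedione (500 nM solution) plus tracer [3H]androstenedione, NADP/glucose/glucose-6-P-dehydrogenase regenerating system; compound added in 2% DMSO. Cell suspension mixed 1:1 with master mix, 37 °C for 30 min. Stopped with ether; steroids extracted, dried, taken up in methanol, radio-HPLC.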

[3] = target: T2, 3-oxo-5-alpha-steroid 4-dehydrogenase 2 (Homo sapiens) (UniProt P31213); experiment: Inhibition of human 5alpha-2 reductase expressed in HEK293 cells assessed as suppression of conversion of [3]androstenedione at 10 uM incubated for 30 mins by radioactivity-based HPLC analysis; type: cell-based; in short: as §1
T2 sequence (whole entry): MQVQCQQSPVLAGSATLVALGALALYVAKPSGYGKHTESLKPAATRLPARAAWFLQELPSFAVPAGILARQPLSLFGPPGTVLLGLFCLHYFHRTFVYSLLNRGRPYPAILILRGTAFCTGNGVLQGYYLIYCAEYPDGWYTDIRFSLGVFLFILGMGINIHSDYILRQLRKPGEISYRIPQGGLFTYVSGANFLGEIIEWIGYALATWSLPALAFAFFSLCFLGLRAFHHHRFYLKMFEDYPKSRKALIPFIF

[4] = target: T2, 3-oxo-5-alpha-steroid 4-dehydrogenase 2 (Homo sapiens); experiment: Inhibition of human 5alpha-2 reductase expressed in HEK293 cells assessed as suppression of conversion of [3]androstenedione at 2 uM incubated for 30 mins by radioactivity-based HPLC analysis; type: cell-based; in short: as §1
[5] = target: T3, 3-oxo-5-alpha-steroid 4-dehydrogenase 2 (Homo sapiens, UniProt P31213); experiment: Inhibition of human 5alpha-2 reductase expressed in HEK293 cells assessed as suppression of conversion of [3]androstenedione incubated for 30 mins by radioactivity-based HPLC analysis; type: cell-based; in short: as §1
T3 sequence (P31213 whole entry): T2 sequence (whole entry)

[6] = Cytotoxicity against human DU145 cells by rapid colorimetric assay; type: functional, cell-based, DU-145
In short: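 Antiproliferative test on DU-145 cells using the Mosmann method. Seven concentrations were tested in culture medium.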

Rattus norvegicus [7] = experiment: Increase in body weight gain in male wistar rat at 5ml/kg, po qd measured on 15th day after 24 hrs of last dose (Rvb=9.412+/-1.632g%); type: ADME, organism-based; conditions: in vivo
Rattus norvegicus [8] = experiment: Effect on organ weight in male wistar rat assessed as liver tissue weight per 100g at 5ml/kg, po qd measured on 15th day after 24 hrs of last dose (Rvb=2.994+/- 0.254 g/100g); type: ADME, organism-based; conditions: in vivo
Rattus norvegicus [9] = experiment: Effect on organ weight in male wistar rat assessed as ventral prostate tissue weight per 100g at 5ml/kg, po qd measured on 15th day after 24 hrs of last dose (Rvb=59.494+/- 4.733 mg/100g); type: functional, Prostate gland
Rattus norvegicus [10] = experiment: Effect on organ weight in male wistar rat assessed as dorsal prostate tissue weight per 100g at 5ml/kg, po qd measured on 15th day after 24 hrs of last dose (Rvb=50.325+/-7.519 mg/100g); type: functional, Prostate gland
Rattus norvegicus [11] = experiment: Effect on organ weight in male wistar rat assessed as seminal vesicles tissue weight per 100g at 5ml/kg, po qd measured on 15th day after 24 hrs of last dose (Rvb=175.439+/-12.833 mg/100g); type: ADME, organism-based; conditions: in vivo
Rattus norvegicus [12] = experiment: Effect on organ weight in male wistar rat assessed testis tissue weight per 100g at 5ml/kg, po qd measured on 15th day after 24 hrs of last dose (Rvb=1054.099+/- 55.648 mg/100g); type: ADME, organism-based; conditions: in vivo
Rattus norvegicus [13] = experiment: Effect on organ weight in male wistar rat assessed as adrenal tissue weight per 100g at 5ml/kg, po qd measured on 15th day after 24 hrs of last dose (Rvb=14.762 +/-0.600 mg/100g); type: ADME, organism-based; conditions: in vivo
Rattus norvegicus [14] = experiment: Effect on organ weight in male wistar rat assessed as vas deferens tissue weight per 100g at 5ml/kg, po qd measured on 15th day after 24 hrs of last dose (Rvb=67.613+/-3.248 mg/100g); type: functional
Rattus norvegicus [15] = experiment: Effect on organ weight in male wistar rat assessed as epididymis tissue weight per 100g at 5ml/kg, po qd measured on 15th day after 24 hrs of last dose (Rvb=187.356+/- 5.961 mg/100g); type: functional
Rattus norvegicus [16] = experiment: Decrease in ventral prostate organ weight in male wistar rat at 5ml/kg, po qd measured on 15th day after 24 hrs of last dose; type: functional, Prostate gland; set-up: scale not given: the % may be the effect or the level left
Rattus norvegicus [17] = experiment: Decrease in dorsal prostate organ weight in male wistar rat at 5ml/kg, po qd measured on 15th day after 24 hrs of last dose; type: functional, Prostate gland; set-up: scale not given: the % may be the effect or the level left
Rattus norvegicus [18] = experiment: Decrease in vas deferens organ weight in male wistar rat at 5ml/kg, po qd measured on 15th day after 24 hrs of last dose; type: functional; set-up: scale not given: the % may be the effect or the level left
Rattus norvegicus [19] = experiment: Decrease in epididymis organ weight in male wistar rat at 5ml/kg, po qd measured on 15th day after 24 hrs of last dose; type: functional; set-up: scale not given: the % may be the effect or the level left
Rattus norvegicus [20] = experiment: Toxicity in male wistar rat assessed induction of mortality at 5ml/kg, po qd measured on 15th day after 24 hrs of last dose; type: organism-based; conditions: in vivo
In short: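 Mature male Wistar rats, groups of 5, standard diet. Compounds suspended in 0.50% CMC sodium given orally at 5 ml/kg once daily for 14 days; controls received vehicle only. Animals weighed and killed under ether on day 15, 24 h after last dose.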

[21] = Homo sapiens, DU-145, read-out: IC50

Row | SMILES | inhibition [1] [%] | inhibition [3] [%] | inhibition [4] [%] | IC50 [5] [µM] | IC50 ([6]; du-145) | Activity (Rattus norvegicus [7]) [g%] | Activity (Rattus norvegicus [8]) [g] | Activity (Rattus norvegicus [9]) [mg] | Activity (Rattus norvegicus [10]) [mg] | Activity (Rattus norvegicus [11]) [mg] | Activity (Rattus norvegicus [12]) [mg] | Activity (Rattus norvegicus [13]) [mg] | Activity (Rattus norvegicus [14]) [mg] | Activity (Rattus norvegicus [15]) [mg] | Activity (Rattus norvegicus [16]) [%] | Activity (Rattus norvegicus [17]) [%] | Activity (Rattus norvegicus [18]) [%] | Activity (Rattus norvegicus [19]) [%] | Activity (Rattus norvegicus [20]) | IC50 [6, 21] [µM] | further results
1 | C[C@]12CCC(c3nnn[nH]3)=CC1=CC[C@@H]1[C@@H]2CC[C@]2(C)C(=O)CC[C@@H]12 | 81.1 | 100 | 100 | 0.0838 | Not Active | 18.382 | 3.257 | 38.551 | 42.651 | 95.251 | 1090.046 | 17.986 | 27.646 | 119.445 | 35.2 | 15.25 | 59.11 | 36.25 | Non-toxic |  | inhibition [2]: 38.7%
2 | C[C@]12CCC(c3nnn[nH]3)=CC1=CC[C@@H]1[C@@H]2CC[C@@]2(C)[C@H]1CCC(=O)N2Cc1ccccc1 |  |  |  |  | ND(Unstable) |  |  |  |  |  |  |  |  |  |  |  |  |  |  |  | 
3 | C[C@]12CC[C@H]3[C@@H](CCC4=CC(=O)CC[C@@]43C)[C@@H]1CC[C@@H]2O [TESTOSTERONE] |  |  |  |  |  | 3.767 | 3.292 | 70.923 | 45.124 | 167.305 | 1108.457 | 13.969 | 55.097 | 171.193 |  |  |  |  |  |  | 
4 | CC(=O)n1nnnc1C1=CC2=CC[C@@H]3[C@H](CC[C@]4(C)NC(=O)CC[C@@H]34)[C@@]2(C)CC1 |  |  |  |  | ND(Unstable) |  |  |  |  |  |  |  |  |  |  |  |  |  |  |  | 
5 | CN1C(=O)CC[C@H]2[C@@H]3CC=C4C=C(c5nnn[nH]5)CC[C@]4(C)[C@H]3CC[C@@]21C | 6.4 | 91.2 | 84.3 | 0.274 |  | 15.456 | 3.328 | 41.684 | 44.593 | 199.778 | 1233.129 | 16.362 | 59.796 | 170.447 | 29.94 | 11.39 | 11.56 | 9.03 | Non-toxic | 389 | 
6 | C[C@]12CC[C@H]3[C@@H](CC=C4C=C(c5nnn[nH]5)CC[C@@H]43)[C@@H]1CCC2=O | 79.7 | 79.7 | 60.6 |  |  | 21.51 | 3.457 | 56.124 | 46.695 | 188.757 | 1350.787 | 19.76 | 59.232 | 180.908 | 5.66 | 7.21 | 12.4 | 3.44 | Non-toxic | 536 | inhibition [2]: 36.2%
7 | C[C@]12C=CC(=O)N[C@@H]1CC[C@@H]1[C@@H]2CC[C@]2(C)[C@@H](C(=O)Nc3cc(C(F)(F)F)ccc3C(F)(F)F)CC[C@@H]12 [DUTASTERIDE] |  |  |  |  |  | 11.914 | 3.209 | 35.858 | 29.211 | 118.275 | 1067.385 | 14.208 | 52.802 | 155.415 |  |  |  |  |  |  | 
8 | C[C@]12CCC(c3nnn[nH]3)=CC1=CC[C@@H]1[C@@H]2CC[C@]2(C)NC(=O)CC[C@@H]12 | 9.6 | 100 | 90.6 | 0.22 | Not Active | 15.498 | 3.215 | 44.744 | 31.548 | 183.148 | 1152.287 | 16.421 | 42.532 | 166.584 | 24.79 | 37.31 | 37.09 | 11.09 | Non-toxic |  | 
9 | C[C@]12CCC(c3nnn[nH]3)=CC1=CC[C@@H]1[C@@H]2CC[C@@]2(C)[C@H]1CCC(=O)N2CCc1nnn[nH]1 |  |  |  |  | ND(Unstable) |  |  |  |  |  |  |  |  |  |  |  |  |  |  |  | 
10 | CCN1C(=O)CC[C@H]2[C@@H]3CC=C4C=C(c5nnn[nH]5)CC[C@]4(C)[C@H]3CC[C@@]21C |  |  |  |  | ND(Unstable) |  |  |  |  |  |  |  |  |  |  |  |  |  |  |  | 
11 | C=CCN1C(=O)CC[C@H]2[C@@H]3CC=C4C=C(c5nnn[nH]5)CC[C@]4(C)[C@H]3CC[C@@]21C | 31.7 | 100 | 94.7 | 0.157 |  | 19.229 | 3.548 | 39.499 | 41.802 | 141.816 | 1318.403 | 24.261 | 42.548 | 169.924 | 33.61 | 16.94 | 37.07 | 9.3 | Non-toxic | 496 | 
12 | CC(C)(C)NC(=O)[C@H]1CC[C@H]2[C@@H]3CC[C@H]4NC(=O)C=C[C@]4(C)[C@H]3CC[C@]12C [FINASTERIDE] |  |  |  | 0.04 |  | 8.032 | 3.5097 | 32.866 | 27.519 | 105.51 | 1058.022 | 16.575 | 57.843 | 160.371 | 44.76 | 45.32 | 14.45 | 14.4 |  | 548 | 
